As usually defined, the half-life is how long it takes for the measured level to halve. The term IC50 denotes the midpoint of a concentration-inhibition curve.

Counter-ions that a name gives are not always drawn. A value given as a limit tells only on which side of the number the result lay.

Data set [1] can be described thus: Murine microsomal stability. It counts as in vitro ADME. The conditions noted are these: mouse, pooled murine liver microsomes, pH 7.4, murine microsomal stability, t1/2, 1 μM, 0.5 mg/mL protein, 37 °C, 1 h, NADPH. Background: Liver microsomes are a subcellular fraction often used to study metabolism.
Data set [2] relates to Plasmodium falciparum strain D6. Description: SYBR Green growth inhibition assay, P. falciparum D6. It is filed as cell-based. Particulars: Plasmodium falciparum, D6, 72 h, read-out: IC50 D6.
Data set [3] deals with Plasmodium falciparum strain Dd2. The data set is described as follows: SYBR Green growth inhibition assay, P. falciparum Dd2. It counts as cell-based. The conditions noted are these: Plasmodium falciparum, DD2, 72 h, read-out: IC50 Dd2.
Data set [4] has as its system P. falciparum strain Tm90–C2B. Description: SYBR Green growth inhibition assay, P. falciparum Tm90-C2B. It is filed as cell-based, Plasmodium falciparum. The conditions noted are these: Plasmodium falciparum, TM90, 72 h, read-out: IC50 Tm90–C2B. In outline: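 Human erythrocytes (≤28 days old), 2% hematocrit, asynchronous culture at 0.2% initial parasitemia, in RPMI-1640 with HEPES, hypoxanthine, glucose, glutamine and Albumax II. 2-fold serial dilution starting at 20 μM, quadruplicate. Incubated 72 h at 37 °C under 5% O2/5% CO2/90% N2. SYBR Green I dye-detergent added for at least 1 h in the dark; fluorescence read at 497/520 nm, normalized to untreated wells, plotted against log concentration.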

Data set [5] relates to P. falciparum A6 (SB1-A6). Description: SYBR Green growth inhibition assay, P. falciparum A6. It counts as cell-based, Plasmodium falciparum. The conditions noted are these: Plasmodium falciparum, 72 h, read-out: IC50 A6. The gist of the method:
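Asynchronous parasites grown in human erythrocytes in RPMI-1640 with HEPES, hypoxanthine and Albumax II under 5% O2/5% CO2/90% N2 at 37 °C. Test compound in 2-fold serial dilution from 20 μM, run in quadruplicate, at 2% hematocrit and 0.2% starting parasitemia for 72 h. SYBR Green I lysis dye added for ≥1 h in the dark. Fluorescence read at 497/520 nm, normalized to untreated wells and plotted against log concentration.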

For `O=C(c1ccc(F)cc1)C1CCN(CCn2c(=O)[nH]c3ccccc3c2=O)CC1` [ketanserin, reference compound], the half-life at 1 μM in data set [1] was 14.5 min.
As to `Cc1ccc(/C=N/NC(=N)N/N=C/c2ccc(C)cc2)cc1` [Compound 10, 2,2′-Bis[(4-methylphenyl)methylene]carbonimidic Dihydrazide Hydrochloride], the IC50 is 905 nM in data set [2], 2430 nM in data set [3], 2530 nM in data set [4] and above 5000 nM in data set [5].
The matching figures for `N=C(N/N=C/c1cccc(F)c1)N/N=C/c1cccc(F)c1` [Compound 3, 2,2′-Bis[(3-fluorophenyl)methylene]carbonimidic Dihydrazide Hydrochloride]: 767 nM, above 5000 nM, above 5000 nM and 426 nM.
In the case of `N=C(N/N=C/c1ccccc1F)N/N=C/c1ccccc1F` [Compound 2, 2,2′-Bis[(2-fluorophenyl)methylene]carbonimidic Dihydrazide Hydrochloride], the IC50 was 2870 nM in data set [2], 4590 nM in data set [3], above 5000 nM in data set [4] and 1890 nM in data set [5].
`N=C(N/N=C/c1cccc(Cl)c1)N/N=C/c1cccc(Cl)c1` [Compound 6, 2,2′-Bis[(3-chlorophenyl)methylene]carbonimidic Dihydrazide Hydrochloride]: the half-maximal inhibitory concentration (IC50) in data set [2] was 202 nM; in data set [3], 567 nM; in data set [4], 664 nM; in data set [5] it was 237 nM.
The matching figures for `N=C(N/N=C/c1ccccc1)N/N=C/c1ccccc1` [Compound 24, 2,2′-Bis(phenylmethylene)carbonimidic Dihydrazide Hydrochloride]: 705 nM, 4300 nM, above 5000 nM and 581 nM.
The matching figures for `N=C(N/N=C/c1ccc(C(F)(F)F)cc1)N/N=C/c1ccc(C(F)(F)F)cc1` [Compound 12, 2,2′-Bis[(4-trifluoromethylphenyl)methylene]carbonimidic Dihydrazide Hydrochloride]: 614 nM, 1540 nM, 2740 nM and 567 nM.
Consider `N=C(N/N=C/c1ccccc1)N/N=C/c1ccccc1F` [Compound 38, 2-(Phenylmethylene)-2′-[(2-Fluorophenyl)methylene]carbonimidic Dihydrazide Hydrochloride], for which the IC50 in data set [2] was 1030 nM; in data set [3] it was 2200 nM; in data set [4], above 5000 nM; in data set [5], 833 nM.
As for `N=C(N/N=C/c1cccc(Br)c1)N/N=C/c1cccc(Br)c1` [Compound 8, 2,2′-Bis[(3-bromophenyl)methylene]carbonimidic Dihydrazide Hydrochloride], the IC50 in data set [2] was found to be 572 nM; in data set [3], 1520 nM; in data set [4], 1840 nM; in data set [5] it was 502 nM.
Taken in the same sequence, the figures for `COc1ccc(/C=N/NC(=N)N/N=C/c2ccc(OC)cc2)cc1` [Compound 11, 2,2′-Bis[(4-methoxyphenyl)methylene]carbonimidic Dihydrazide Hydrochloride] were 263 nM, 1600 nM, above 5000 nM and 289 nM.
The matching figures for `N=C(N/N=C/c1ccc(Br)cc1)N/N=C/c1ccc(Br)cc1` [Compound 9, 2,2′-Bis[(4-bromophenyl)methylene]carbonimidic Dihydrazide Hydrochloride]: 277 nM, 876 nM, 899 nM and 269 nM.
As for `N=C(N/N=C/c1cccc(OC(F)(F)F)c1)N/N=C/c1cccc(OC(F)(F)F)c1` [Compound 15, 2,2′-Bis[(3-trifluoromethoxyphenyl)methylene]carbonimidic Dihydrazide Hydrochloride], the 50% inhibitory concentration (IC50) in data set [2] amounted to 670 nM; in data set [3], 1570 nM; in data set [4] it was 2990 nM; in data set [5] it was 689 nM.
The matching figures for `N=C(N/N=C/c1ccc(OC(F)F)cc1)N/N=C/c1ccc(OC(F)F)cc1` [Compound 18, 2,2′-Bis[(4-difluoromethoxyphenyl)methylene]carbonimidic Dihydrazide Hydrochloride]: 71 nM, 191 nM, 193 nM and 87 nM.
The matching figures for `N#Cc1ccccc1/C=N/NC(=N)N/N=C/c1ccccc1C#N` [Compound 20, 2,2′-Bis[(2-cyanophenyl)methylene]carbonimidic Dihydrazide Hydrochloride]: 1020 nM, 2100 nM, 1990 nM and 969 nM.
The matching figures for `N=C(N/N=C/c1ccccc1Br)N/N=C/c1ccccc1Br` [Compound 7, 2,2′-Bis[(2-bromophenyl)methylene]carbonimidic Dihydrazide Hydrochloride]: 280 nM, 715 nM, 974 nM and 876 nM.
On to `CN(C)c1ccc(/C=N/NC(=N)N/N=C/c2ccc(N(C)C)cc2)cc1` [Compound 28, 2,2′-Bis[(4-dimethylaminophenyl)methylene]carbonimidic Dihydrazide Hydrochloride], for which the IC50 in data set [2] came out at 118 nM; in data set [3], 264 nM; in data set [4], 213 nM; in data set [5], 122 nM.
The matching figures for `N=C(N/N=C/c1ccc(F)cc1)N/N=C/c1ccc(F)cc1` [Compound 4, 2,2′-Bis[(4-fluorophenyl)methylene]carbonimidic Dihydrazide Hydrochloride]: 1020 nM, 3790 nM, 4900 nM and 369 nM.
Taken in the same sequence, the figures for `N=C(N/N=C/c1ccc(N2CCOCC2)cc1)N/N=C/c1ccc(N2CCOCC2)cc1` [Compound 33, 2,2′-Bis[(4-morpholinophenyl)methylene]carbonimidic Dihydrazide Hydrochloride] were 131 nM, 329 nM, 295 nM and 116 nM.
Taken in the same sequence, the figures for `N=C(N/N=C/c1ccccc1OC(F)(F)F)N/N=C/c1ccccc1OC(F)(F)F` [Compound 14, 2,2′-Bis[(2-trifluoromethoxyphenyl)methylene]carbonimidic Dihydrazide Hydrochloride] were 1080 nM, 2330 nM, above 5000 nM and 391 nM.
Turning to `N=C(N/N=C/c1ccccc1Cl)N/N=C/c1ccccc1Cl` [Compound 5, 2,2′-Bis[(2-chlorophenyl)methylene]carbonimidic Dihydrazide Hydrochloride], the half-maximal inhibitory concentration (IC50) amounted to 334 nM in data set [2], 961 nM in data set [3], 1220 nM in data set [4] and 348 nM in data set [5].

These data come from paper PMC8273112 (ACS Infectious Diseases, 2021).
